Each block holds one compound with its values, some of them ahead of it. Where no end group is shown, it is not given here.
How the values were obtained:
[1] = biological target: 5-carboxyfluorescein (5-FAM)-labeled AXT107; assay: fluorescence polarisation
[2] = tested on: VEGF-induced vascular leakage; assay: VEGF-induced leakage in rabbit eyes; format: in vivo, rabbit (Dutch Belted)
Outline: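 A single intravitreous dose of test compound (50 μg) or comparator (500 μg) was given in one eye, with vehicle in the fellow eye. VEGF (10 μg) was injected into both eyes on day 23, VFP done day 30, eyes rescanned without fluorescein day 43, VEGF (10 μg) reinjected both eyes day 53, VFP day 60. For VFP, 15 mg sodium fluorescein was given via ear vein. After 1 h, fluorescence was scanned retina-to-cornea, taking the AUC 5–7 mm in front of the retina.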

VEGFR2 = assay: Proteasomal inhibition by lactacystin and total VEGFR2; format: cell-based, human; conditions: 5 μM lactacystin with varying concentrations of AXT107
[3] = Fundus photography after intravitreous injection; format: in vivo, rabbit (Dutch Belted)
Outline: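 Rabbits anaesthetized with IM ketamine (25 mg/kg) and xylazine (2.5 mg/kg), pupils dilated with 2.5% phenylephrine, conjunctiva cleaned with 5% povidone-iodine. Intravitreous injection of 50 μg test compound (or 500 μg comparator) in one eye and vehicle in the fellow eye. Fundus photographs taken 2 and 30 days after injection.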

[4] = Non-GLP safety studies after intravitreous injection; format: in vivo, rabbit; conditions: independent Clinical Research Organization
integrin αvβ3 = integrin αvβ3 (Homo sapiens, UniProt P05106+P06756); assay: Fluorescence anisotropy, integrin αvβ3; format: binding
Sequence of integrin αvβ3 (P06756 31-992 limits assumed): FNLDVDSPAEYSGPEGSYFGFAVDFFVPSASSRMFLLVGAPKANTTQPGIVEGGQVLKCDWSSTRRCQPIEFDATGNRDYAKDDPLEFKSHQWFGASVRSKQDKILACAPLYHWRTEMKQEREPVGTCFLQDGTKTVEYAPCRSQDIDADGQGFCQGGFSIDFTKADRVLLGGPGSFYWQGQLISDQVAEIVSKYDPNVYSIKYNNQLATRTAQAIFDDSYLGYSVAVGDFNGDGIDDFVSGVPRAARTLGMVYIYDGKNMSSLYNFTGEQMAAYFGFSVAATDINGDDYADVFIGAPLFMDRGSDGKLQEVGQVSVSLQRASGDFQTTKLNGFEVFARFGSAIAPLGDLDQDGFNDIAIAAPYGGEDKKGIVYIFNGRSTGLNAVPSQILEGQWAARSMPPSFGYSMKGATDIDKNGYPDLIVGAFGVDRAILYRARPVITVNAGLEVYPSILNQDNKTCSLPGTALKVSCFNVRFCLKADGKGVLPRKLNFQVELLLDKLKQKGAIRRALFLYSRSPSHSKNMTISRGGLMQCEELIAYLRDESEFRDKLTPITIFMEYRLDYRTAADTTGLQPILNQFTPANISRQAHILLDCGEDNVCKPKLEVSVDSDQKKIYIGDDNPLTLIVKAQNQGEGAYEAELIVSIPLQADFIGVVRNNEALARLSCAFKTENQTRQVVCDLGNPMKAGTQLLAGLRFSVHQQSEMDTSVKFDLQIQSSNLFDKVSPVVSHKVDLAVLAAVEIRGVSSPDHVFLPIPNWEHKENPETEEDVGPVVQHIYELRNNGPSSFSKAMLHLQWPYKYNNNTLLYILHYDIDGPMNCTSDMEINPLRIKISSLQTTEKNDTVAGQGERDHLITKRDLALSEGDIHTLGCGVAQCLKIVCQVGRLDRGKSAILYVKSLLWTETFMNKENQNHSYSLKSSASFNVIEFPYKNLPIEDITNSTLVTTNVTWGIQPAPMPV
Sequence of integrin αvβ3 (P05106 27-718 limits assumed): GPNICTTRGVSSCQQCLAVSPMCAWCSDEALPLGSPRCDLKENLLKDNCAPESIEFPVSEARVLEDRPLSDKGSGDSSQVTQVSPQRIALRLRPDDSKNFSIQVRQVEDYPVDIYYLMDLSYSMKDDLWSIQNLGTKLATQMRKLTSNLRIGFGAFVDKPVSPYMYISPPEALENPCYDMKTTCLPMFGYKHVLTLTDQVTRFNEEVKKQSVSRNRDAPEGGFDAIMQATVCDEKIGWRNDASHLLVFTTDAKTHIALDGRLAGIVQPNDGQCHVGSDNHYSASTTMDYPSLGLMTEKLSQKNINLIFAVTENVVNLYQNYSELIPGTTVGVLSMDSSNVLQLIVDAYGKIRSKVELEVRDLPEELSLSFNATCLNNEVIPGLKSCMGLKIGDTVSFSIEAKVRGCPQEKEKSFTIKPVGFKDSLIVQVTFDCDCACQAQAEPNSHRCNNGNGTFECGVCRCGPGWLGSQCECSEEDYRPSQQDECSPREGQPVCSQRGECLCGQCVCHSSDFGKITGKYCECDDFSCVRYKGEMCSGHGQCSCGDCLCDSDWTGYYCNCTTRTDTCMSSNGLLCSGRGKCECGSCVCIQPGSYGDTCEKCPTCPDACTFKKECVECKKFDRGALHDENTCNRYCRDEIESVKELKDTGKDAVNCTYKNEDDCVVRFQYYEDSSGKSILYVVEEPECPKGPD
Outline: (§1)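 FAM-labelled test compound (10 nM, dissolved in DMSO; final DMSO 0.0005%) mixed with 0–75 nM soluble recombinant heterodimeric integrin in 50 mM tris pH 7.5, 1 mM CaCl2, 1 mM MgCl2, 100 mM NaCl. Incubated on ice at least 30 min to reach equilibrium. Anisotropy read with vertically polarized excitation at 470 nm, detecting vertical and horizontal emission at 540 nm.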

integrin α5β1 = integrin α5β1 (Homo sapiens, UniProt P05556+P08648); assay: Fluorescence anisotropy, integrin α5β1; format: binding
Sequence of integrin α5β1 (P08648 42-995 limits assumed): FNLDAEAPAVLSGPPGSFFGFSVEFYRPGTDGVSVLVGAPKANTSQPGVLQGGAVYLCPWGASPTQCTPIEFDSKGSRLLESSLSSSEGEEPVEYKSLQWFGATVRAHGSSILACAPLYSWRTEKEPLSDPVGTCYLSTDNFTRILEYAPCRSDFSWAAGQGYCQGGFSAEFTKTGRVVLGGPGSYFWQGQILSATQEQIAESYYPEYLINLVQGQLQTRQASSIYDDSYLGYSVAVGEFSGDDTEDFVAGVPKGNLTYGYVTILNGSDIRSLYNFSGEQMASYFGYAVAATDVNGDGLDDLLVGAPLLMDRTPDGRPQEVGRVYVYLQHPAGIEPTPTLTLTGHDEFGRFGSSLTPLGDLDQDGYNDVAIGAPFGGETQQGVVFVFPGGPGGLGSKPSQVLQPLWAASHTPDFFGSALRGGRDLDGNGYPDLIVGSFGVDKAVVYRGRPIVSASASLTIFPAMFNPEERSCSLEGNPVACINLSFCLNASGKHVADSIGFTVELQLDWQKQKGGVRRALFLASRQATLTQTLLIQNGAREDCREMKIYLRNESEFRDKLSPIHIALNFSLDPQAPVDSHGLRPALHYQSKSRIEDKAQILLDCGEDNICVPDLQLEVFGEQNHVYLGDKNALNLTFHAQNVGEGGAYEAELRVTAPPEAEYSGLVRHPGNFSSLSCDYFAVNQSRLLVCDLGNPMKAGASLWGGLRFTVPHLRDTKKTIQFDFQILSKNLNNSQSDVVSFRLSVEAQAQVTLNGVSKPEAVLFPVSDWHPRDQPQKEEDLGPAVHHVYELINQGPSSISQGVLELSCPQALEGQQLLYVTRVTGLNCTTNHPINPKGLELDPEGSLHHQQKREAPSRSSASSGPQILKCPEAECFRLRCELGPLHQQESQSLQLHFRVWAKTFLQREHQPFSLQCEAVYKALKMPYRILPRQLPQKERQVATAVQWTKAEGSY
Sequence of integrin α5β1 (P05556 21-728 limits assumed): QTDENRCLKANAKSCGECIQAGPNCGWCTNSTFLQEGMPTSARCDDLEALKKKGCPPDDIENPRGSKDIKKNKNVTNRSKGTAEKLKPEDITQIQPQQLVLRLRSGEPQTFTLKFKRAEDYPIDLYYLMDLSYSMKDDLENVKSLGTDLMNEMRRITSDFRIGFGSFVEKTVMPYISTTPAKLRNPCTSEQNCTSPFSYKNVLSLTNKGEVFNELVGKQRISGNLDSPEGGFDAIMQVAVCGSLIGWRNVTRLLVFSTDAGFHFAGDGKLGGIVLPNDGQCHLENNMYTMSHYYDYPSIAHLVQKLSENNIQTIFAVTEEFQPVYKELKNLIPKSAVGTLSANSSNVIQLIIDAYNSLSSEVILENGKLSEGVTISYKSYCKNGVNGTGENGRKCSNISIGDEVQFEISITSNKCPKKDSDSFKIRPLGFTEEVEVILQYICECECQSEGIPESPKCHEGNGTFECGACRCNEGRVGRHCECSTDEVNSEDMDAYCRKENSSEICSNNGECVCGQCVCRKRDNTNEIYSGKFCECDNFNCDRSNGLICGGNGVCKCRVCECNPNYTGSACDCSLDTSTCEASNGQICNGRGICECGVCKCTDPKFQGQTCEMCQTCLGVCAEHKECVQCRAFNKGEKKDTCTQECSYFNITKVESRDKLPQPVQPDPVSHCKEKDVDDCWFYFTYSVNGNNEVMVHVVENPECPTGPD
Outline: as §1

Kd [1]: 2.21 nM
Compound: soluble, recombinant α5β1 heterodimeric integrin (from UniProt P08648 42-1049; P05556 21-728) (complex)

Compound: aflibercept: a VEGF-neutralizing protein, which is standard care for patients with NVAMD
fluorescein in the mid-vitreous, day 60 (representative VFP scans) ([2]; 50 μg of AXT107 or 500 μg of aflibercept, VEGF rechallenge (10 μg) on day 53): higher levels
leakage remaining at 60 days ([2]; 50 μg of AXT107 versus 500 μg of aflibercept, P < 0.05): 100%
leakage vs fellow eye controls, day 60 (in words) ([2]; 500 μg of aflibercept, VEGF rechallenge (10 μg) on day 53, VFP day 60): not significantly reduced

Compound: CC(=O)N[C@@H](CSC(=O)[C@]1([C@@H](O)C(C)C)NC(=O)[C@H](C)[C@@H]1O)C(=O)O [lactacystin]
AXT107-induced degradation of VEGFR2 (VEGFR2): reduced AXT107-induced degradation of VEGFR2

Kd [1]: 1.29 nM
Compound: soluble, recombinant αvβ3 heterodimeric integrin (from UniProt P06756 31-1048; P05106 27-718) (complex)

Compound: LRRFSTAPFAFIDINDVINF [AXT107]
gel-like depot in inferior vitreous, persistence ([3]; 50 μg intravitreous, 30 days after injection): still present in the same location 30 days after injection
dissipation of gel-like depot ([3]; after intraocular injection, inferior vitreous): slowly dissipates over months
intraocular pressure [4]: no increase in intraocular pressure
ocular media in the visual axis [4]: no degradation of the ocular media in the visual axis
retinal toxicity [4]: no retinal toxicity
Kd (integrin αvβ3): 1.29 nM
Kd (integrin α5β1): 2.21 nM

Reference: paper PMC5308917 (Science translational medicine, 2017)
